Experimental data published in ChEMBL document CHEMBL1150955, “Antimycobacterial activities of dehydrocostus lactone and its oxidation products” (1998).
In brackets after ≈: the same amount, converted by molar mass.

tested on: Mycobacterium tuberculosis; experiment: Antimycobacterial activity against Mycobacterium tuberculosis H37Rv by radiorespirometric bioassay; assay type: functional
Outline: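 Radiorespirometric bioassay giving MIC against strain H37Rv, run essentially per earlier reports; M. tuberculosis experiments usually completed in 10 days.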

| SMILES | MIC [µg/mL] |
| --- | --- |
| C=C1CC[C@H]2C(=C)CC[C@@]3(O)C(=C)C(=O)O[C@@H]3[C@@H]12 | > 128 |
| C=C1C(=O)O[C@@H]2[C@@H]3[C@@H](CC[C@]34CO4)[C@@]3(CC[C@@H]12)CO3 | 128 (≈ 488 µM) |
| C=C1C(=O)O[C@@H]2[C@@H]3[C@@H](CC[C@]34CO4)C(=C)CC[C@@H]12 | 32 (≈ 130 µM) |
| C=C1C(=O)O[C@@H]2[C@@H]3[C@@H](CC[C@@]34CO4)[C@]3(CC[C@@H]12)CO3 | 64 (≈ 244 µM) |
| C=C1C(=O)O[C@@H]2[C@@H]3[C@@H](CC[C@]34CO4)[C@]3(CC[C@@H]12)CO3 | 128 (≈ 488 µM) |
| C=C1CC[C@@H]2[C@H]1[C@H]1OC(=O)C(=C)[C@@H]1CC[C@]21CO1 [DEHYDROCOSTUS LACTONE,10ALPHA(14)EPOXIDE] | 64 (≈ 260 µM) |
| C=C1CC[C@@H]2[C@H]1[C@H]1OC(=O)C(=C)[C@@H]1CC[C@@]21CO1 [DEHYDROCOSTUS LACTONE,10BETA(14)EPOXIDE] | 32 (≈ 130 µM) |
| C=C1CC[C@H]2C(=C)CC[C@H]3C(=C)C(=O)O[C@@H]3[C@@H]12 [DEHYDROCOSTUSLACTONE] | 2 (≈ 8.68 µM) |
| C=C1[C@@H]2[C@H]3OC(=O)C(=C)[C@@H]3CCC(=C)[C@@H]2C[C@H]1O [ISOZALUZANIN C] | > 128 |
| C=C1C(=O)O[C@H]2[C@H]1CCC(C)=C1CC[C@@](C)(O)[C@@H]12 [MICHELIOLIDE] | 50 (≈ 201 µM) |
| C=C1C(=O)O[C@H]2[C@H]1[C@@H](O)[C@H](OC(=O)/C(C)=C\C)C(C)=C1C(=O)C=C(C)[C@@]12O [PUMILIN] | 128 (≈ 342 µM) |

tested on: Mycobacterium avium; experiment: Antimycobacterial activity against Mycobacterium avium by radiorespirometric bioassay; assay type: functional
Outline: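 MIC determined in a radiorespirometric bioassay run essentially per earlier reports; M. avium experiments usually completed within 5 days.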

| SMILES | MIC [µg/mL] |
| --- | --- |
| C=C1CC[C@H]2C(=C)CC[C@H]3C(=C)C(=O)O[C@@H]3[C@@H]12 [DEHYDROCOSTUSLACTONE] | 16 (≈ 69.5 µM) |
| C=C1C(=O)O[C@H]2[C@H]1[C@@H](O)[C@H](OC(=O)/C(C)=C\C)C(C)=C1C(=O)C=C(C)[C@@]12O [PUMILIN] | 128 (≈ 342 µM) |
